Results: paper PMC2289302 (The Journal of Cell Biology, 1992)

Experiments:
[1] = biological target: LDV peptide-RSA conjugate (human); experiment: cell adhesion assay
A375 melanoma cells = type: cell-based, human; settings: 5 ug/ml peptide, no activation, Figs. 2 and 3
How it was run: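 Surfaces coated at 5 ug/ml with plasma fibronectin or with synthetic peptides, each carrying an NH2-terminal cysteine on a gly-gly-gly tail and conjugated to SMCC-derivatized RSA. Human melanoma A375 cells were left to adhere for 1 h. Nonadherent cells were washed off. Adherent monolayers were photographed under phase contrast on an inverted microscope to judge adhesion and spreading.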

alpha 4 beta 1 integrin = alpha 4 beta 1 integrin (human (endogenous in Jurkat, Ramos, …, UniProt P13612;P05556)); experiment: cell adhesion assay

## alpha 4 beta 1 integrin (from UniProt P13612;P05556) (receptor)
[1]
  molar concentration of peptide conjugate required for 50% adhesion: > 2000

## rsa-EILDVPST
A375 melanoma cells
  adhesion of A375 melanoma cells to coated surface, in words: able to support the adhesion

## LHGPEILDVPST [B12 peptide]
Alpha 4 beta 1 integrin
  IC50: 400 µM

## GPEILDVPST [GPEILDVPST peptide]
Alpha 4 beta 1 integrin
  IC50: 450 µM

## EILDV [EILDV peptide]
Alpha 4 beta 1 integrin
  IC50: 660 µM

## DELPQLVTLPHPN [A13 peptide]
Alpha 4 beta 1 integrin
  IC50: > 1000 µM
